TRPC6 inhibitor: inhibitors of mouse TRPC6 channel; Q61143; AID 2553; actives 1.1% (n = 310,000); HEK293-TRPC6, membrane potential dye, ACh-evoked depolarization; active compounds read low; B-score at 10 µM;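 active = B-score under library mean minus 3 SD, initial fluorescence not abnormally high, positive integrated signal ratio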;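 note: B-score derived from integrated fluorescence ratio over the kinetic read; more negative B-score means stronger inhibition of depolarization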
TRPC6 activator: activates the mouse TRPC6 cation channel | actives 0.13% (n = 310,000) | AID 2550 | Q61143 | B-score at 10 µM | HEK293-TRPC6 membrane potential dye fluorescence; active compounds read high;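 active = B-score of the integrated fluorescence ratio above library mean plus 3 SD, and starting fluorescence ratio within library mean plus 5 SD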;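 note: higher score means more depolarization so channel activation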
TRPC4 agonist: opens the mouse TRPC4 cation channel. Q9QUQ5. HEK293 TRPC4beta/mu-opioid, Fluo4 calcium fluorescence; active compounds read high. B-score at 10 µM. actives 0.49% (n = 310,000). AID 2237;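 active = B-score above 5 SD of library B-scores, and initial fluorescence ratio not above library mean plus 5 SD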;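 note: positive B-score marks a calcium rise read as TRPC4 activation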
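Material: HEK293 stable line with TRPC4beta plus mu-opioid receptor; technique: Fluo4 calcium-sensitive dye fluorescence, kinetic, 1 Hz baseline; timing: Fluo4 dye loading 45 min at room temperature, 110 s recording; controls: assay buffer as low control, maximal DAMGO as high control; read-out: integrated baseline-normalised fluorescence ratio, converted to per-well B score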
TRPC4 PAM: TRPC4 (mouse) allosteric potentiation; actives 0.42% (n = 310,000); Q9QUQ5; B-score at 10 µM; HEK293 TRPC4beta/mu-opioid, DAMGO EC20, Fluo-4 Ca2+ flux; active compounds read high;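 active = B-score of calcium response area above 5 SD of library B-scores, with initial fluorescence ratio within 5 SD of library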
TRPC4 inh: TRPC4 (mouse) channel inhibition. B-score at 10 µM. HEK293 TRPC4beta/mu-opioid, DAMGO-evoked Fluo4 calcium flux; active compounds read low. Q9QUQ5. actives 0.39% (n = 300,000);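 active = B-score over 3 SD under the library average, no early fluorescence shift, positive overall ratio signal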
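material = TRPC4beta/mu-opioid receptor HEK293 cell line | probe or stimulus = sequential submaximal and maximal DAMGO stimulation | compound dosing = one concentration per compound | measured by = Fluo4 Ca2+ flux fluorescence | evaluation = integrated fluorescence ratio relative to baseline, converted to per-well B score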
Large screens that a line does not name were inactive. Rows were chosen to be rich in hits. Some 2.3% of all compounds tested hit in one or more screens of this group.

Cc1ccc(C)c(S(=O)(=O)/N=C2\C=C(NS(=O)(=O)c3ccccc3)C(=O)c3ccccc32)c1	TRPC4 inh -7
NC(=O)C1CCCN(CC(O)COCc2ccc(Cl)cc2)C1 (stereo not given)	TRPC4 agonist 189
Cc1cc(C(=O)CN2C(=O)C(=O)N(CC(C)C)C2=O)c(C)n1-c1ccccc1F	TRPC4 PAM 15
Cc1ccn2cc(-c3ccc4c(c3)NC(=O)CO4)nc2c1	none
COc1ccc2c(c1)c1ncn(CCCN3CCOCC3)c(=O)c1n2C	TRPC4 PAM 13
CCOC(=O)N1CCC(N2Cc3cccc(C(=O)NCc4ccccc4OC)c3C2=O)CC1	TRPC6 inhibitor -7.35
O=[N+]([O-])c1cccc(-c2ccc(CN3CCCCC3)o2)c1	TRPC4 PAM 13
[O-]/[N+](=C\c1ccncc1)c1ccc(Br)cc1	none
C#Cc1cccc(C(=O)NC2CCCN(C3Cc4ccccc4C3)C2)c1 (stereo not given)	TRPC4 agonist 188
COC(C(=O)N1CCC(CCC(=O)Nc2ccccc2)CC1)c1ccccc1 (stereo not given)	none
CC(C)(C)c1ccccc1OCCCCCn1ccnc1	TRPC4 PAM 42
CCOC(=O)C1(CCOc2ccccc2)CCN(Cc2ccc(COC)o2)CC1	none
O=c1[nH]c2ccc(S(=O)(=O)Nc3ccccc3O)cc2[nH]1	none
NC(=O)c1nsc(C(=O)N(Cc2ccccc2Cl)C(C(=O)NCC2CCCO2)c2ccc(O)cc2)c1N (stereo not given)	TRPC4 inh -8
O=Cc1coc2c(ccc3ccccc32)c1=O	TRPC4 inh -5
COc1ccc2nc(NS(=O)(=O)c3ccc(NC(C)=O)cc3)sc2c1	TRPC4 agonist 122, TRPC4 inh -7
NCCCCCc1nnc(SCC(=O)Nc2cccc(Cl)c2)o1	none
CCOc1ccc(CCNC(=O)COn2nnc3ccc(S(=O)(=O)N4CCOCC4)cc32)cc1OCC	none
CC(=O)Nc1ccc2nc(NS(=O)(=O)c3ccc(C)cc3)sc2c1	none
O=C(c1ccc2c3c(cccc13)CC2)C1CCCN(Cc2ccncc2)C1 (stereo not given)	TRPC4 agonist 44
CCN(CC)CCOC(=O)c1cccc(OC)c1	TRPC4 agonist 80
O=C(NCc1ccon1)C1CCC(=O)N(CCc2ccc(Cl)cc2)C1 (stereo not given)	none
O=C(NCCCN1CCCCCC1)C1CCCN(S(=O)(=O)c2cccc3nsnc23)C1 (stereo not given)	none
C=CCn1c(=O)c2c(nc3n2CCCN3CCc2ccc(OC)c(OC)c2)n(C)c1=O	none
Cc1ccccc1NC(=S)NCCc1ccccn1	TRPC4 agonist 88
CCCCN(CC)CCNC(=O)C1CCCN(S(=O)(=O)c2cccc3nsnc23)C1 (stereo not given)	TRPC4 agonist 73
O=C(NC(C(=O)N/N=C/c1cccnc1)c1n[nH]c(=O)c2ccccc12)c1ccccc1 (stereo not given)	TRPC4 agonist 53
CCOc1ccc(Cl)cc1/C=N/NC(N)=O	none
COc1cccc(OCC(=O)NC2CCCCC2)c1	TRPC4 PAM 31
COc1ccc2c(C)c(CCC(=O)NCCCN3CCCC3=O)c(=O)oc2c1C	TRPC4 inh -6
CN1CCN(c2ccc(NC(=S)NC(=O)/C=C/c3ccco3)cc2)CC1	none
CN(C)CCCn1c(=O)n(Cc2ccco2)c(=O)c2c3c(sc21)CCCCC3	none
CN(C)c1cccc(C(=O)Nc2cccc(S(=O)(=O)NC3=NCCC3)c2)c1	none
Cc1cc(C)c(S(=O)(=O)NCCCn2ccnc2)c(C)c1	TRPC4 agonist 68
Cc1ccccc1-n1c(=O)c2c(n3cnnc13)-c1ccccc1CC21CCCCC1	TRPC4 PAM 16
CCOC(=O)C1(Cc2ccccc2)CCN(Cc2cccn2-c2cccnc2)CC1	TRPC4 agonist 45
NNC(=S)Nc1c(F)cc(F)cc1Br	none
O=C(O)CCc1cc(I)c(Oc2ccc(O)c(I)c2)c(I)c1	TRPC4 agonist 59
CCCNC(=O)OCCC12CC3CC(CC(C3)C1)C2	TRPC4 PAM 10
Cc1ccc(OCc2ccc(C(=O)N3CCCC3)o2)cc1C	none
COc1cccc2[nH]c3c(N4CCN(Cc5ccc6c(c5)OCO6)CC4)ncnc3c12	TRPC6 inhibitor -6.7
COC(=O)c1sc(-c2ccc(C(C)(C)C)cc2)cc1NC(=O)c1ccccc1C(=O)O	TRPC4 PAM 12
CCOc1ccc(Nc2nnc(SCc3nc4ccccc4c(=O)[nH]3)s2)cc1	none
CCOC(=O)c1cnc2c(cnn2C)c1NCCCN(C)C	none
CN(NS(=O)(=O)c1ccccc1)c1nc2ccccc2nc1C(F)(F)F	none
CCOC(=O)C1(Cc2cccc(F)c2)CCN(CCCn2cccn2)CC1	none
CCOc1cc(CNCCO)cc(Br)c1OCc1ccccc1Cl	none
COc1cc(CN(C2CCCCC2C)S(=O)(=O)c2ccc(S(=O)(=O)NC3CC3)cc2)cc(OC)c1OC (stereo not given)	none
CCOC(=O)CCn1c(=O)c2c(nc(Br)n2Cc2ccccc2)n(C)c1=O	TRPC4 inh -5
OCC[C@@H]1C[C@H](O)[C@@H](O)[C@]2(Cc3ccccc3CCO2)O1	none
CCC(C)(C)n1nnnc1C(c1ccccc1F)N1CCN(C(=O)c2ccco2)CC1 (stereo not given)	none
COCCn1nnnc1C(c1cccs1)N1CCN(c2nc3ccccc3s2)CC1 (stereo not given)	none
O=C(CSc1ncnc2c1cnn2-c1ccccc1)NC1CCCC1	none
Cc1ccc(S(=O)(=O)NCC(=O)OCC(=O)c2c(N)n(C)c(=O)n(C)c2=O)cc1	none
O=C(CC1C(=O)NCCN1Cc1ccccc1C(F)(F)F)NCCc1ccccn1 (stereo not given)	TRPC4 agonist 116
COC(=O)NCC(c1ccc2c(c1)OCO2)N1CCN(c2ccc(OC)cc2)CC1 (stereo not given)	TRPC4 agonist 67
Cc1csc2c(N3CCN(C(=O)Nc4ccc(Cl)c(Cl)c4)CC3)ncnc12	TRPC4 agonist 91
COc1ccc(S(=O)Cc2ccc(C(=O)N3CCN(c4cccc(C)c4C)CC3)o2)cc1 (stereo not given)	none
Cc1ccc(S(=O)(=O)N2CCC(C(=O)NCCCN3CCOCC3)CC2)cc1C	none
N=c1c(C(=O)NC2CCCCC2)cc2c(=O)n3ccccc3nc2n1CCc1ccccc1	TRPC6 inhibitor -5
CCCC(=O)N/C(N)=N/c1nc(C)c2cc(C)ccc2n1	none
CN1CCN(c2ccc(NC(=O)COc3ccc4ccccc4c3)cc2)CC1	none
Cc1cc(Cl)c(OCCCCNC(C)(C)C)c(Br)c1	TRPC6 activator 12
CCN(C(=O)CCS(=O)(=O)c1ccc2c(c1)oc(=O)n2C)c1ccc(OC)cc1	none

High-throughput results deposited in PubChem BioAssay by Johns Hopkins Ion Channel Center.
